One assay is filed under the species Canis familiaris. Description: Ratio of MAP ED delta20 to that of IUP ED delta5.
Assay [1] has as its target T1, Alpha-2A adrenergic receptor (Homo sapiens, UniProt P08913).
T1 sequence (P08913 whole entry): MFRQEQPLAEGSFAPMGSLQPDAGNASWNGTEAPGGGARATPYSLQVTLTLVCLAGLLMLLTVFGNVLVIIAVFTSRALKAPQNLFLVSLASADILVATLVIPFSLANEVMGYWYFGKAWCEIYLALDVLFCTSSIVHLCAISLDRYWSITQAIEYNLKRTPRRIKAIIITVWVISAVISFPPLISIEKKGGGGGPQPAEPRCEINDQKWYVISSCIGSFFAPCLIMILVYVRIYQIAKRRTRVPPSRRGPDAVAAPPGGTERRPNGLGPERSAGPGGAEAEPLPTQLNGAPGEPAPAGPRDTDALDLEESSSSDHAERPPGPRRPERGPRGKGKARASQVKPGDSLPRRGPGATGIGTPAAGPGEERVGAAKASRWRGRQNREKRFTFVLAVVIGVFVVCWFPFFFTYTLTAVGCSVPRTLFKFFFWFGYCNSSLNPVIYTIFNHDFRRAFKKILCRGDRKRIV
Put plainly: In vitro binding affinity towards alpha-2A adrenergic receptor of human clone in radioligand binding assay.

In assay [2] the target is Alpha adrenergic receptor 1A and 1B (Rattus norvegicus) (UniProt P15823+P43140). Put plainly: Selectivity is ratio of pKi (binding affinity) of alpha-1B receptor to that of alpha-1A receptor. The format is protein assay.
The species named for the next assay is Rattus norvegicus. Description: Relative affinities for alpha2B and alpha1A receptors.
In assay [3] the target is T2, Alpha-1A adrenergic receptor (Oryctolagus cuniculus) (UniProt O02824).
T2 sequence (whole entry): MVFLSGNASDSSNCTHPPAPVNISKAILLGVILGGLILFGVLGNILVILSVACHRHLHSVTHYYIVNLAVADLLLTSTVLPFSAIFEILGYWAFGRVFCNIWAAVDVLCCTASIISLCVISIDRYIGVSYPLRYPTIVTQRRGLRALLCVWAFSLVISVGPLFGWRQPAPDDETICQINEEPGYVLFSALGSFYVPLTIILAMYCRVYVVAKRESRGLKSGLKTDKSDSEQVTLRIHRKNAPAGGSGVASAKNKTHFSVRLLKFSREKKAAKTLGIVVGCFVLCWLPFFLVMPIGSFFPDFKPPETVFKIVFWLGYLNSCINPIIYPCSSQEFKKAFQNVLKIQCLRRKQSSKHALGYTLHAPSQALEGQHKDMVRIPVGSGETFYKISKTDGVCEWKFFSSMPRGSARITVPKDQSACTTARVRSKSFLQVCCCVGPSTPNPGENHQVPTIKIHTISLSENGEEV
Put plainly: Functional agonism of the compounds to constrict tissue containing the alpha-1A adrenergic receptor in rabbit urethra. In kind it is tissue-based. The method, boiled down:
(§1)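 α1-agonist dose–response curves in isolated tissue: rabbit urethra (α1A), rat spleen (α1B), rat aorta (α1D). Agonist potency and efficacy read from the concentration–response curves.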

The target of assay [4] is T3, Alpha-2B adrenergic receptor (Rattus norvegicus, UniProt P19328).
T3 sequence (P19328 whole entry): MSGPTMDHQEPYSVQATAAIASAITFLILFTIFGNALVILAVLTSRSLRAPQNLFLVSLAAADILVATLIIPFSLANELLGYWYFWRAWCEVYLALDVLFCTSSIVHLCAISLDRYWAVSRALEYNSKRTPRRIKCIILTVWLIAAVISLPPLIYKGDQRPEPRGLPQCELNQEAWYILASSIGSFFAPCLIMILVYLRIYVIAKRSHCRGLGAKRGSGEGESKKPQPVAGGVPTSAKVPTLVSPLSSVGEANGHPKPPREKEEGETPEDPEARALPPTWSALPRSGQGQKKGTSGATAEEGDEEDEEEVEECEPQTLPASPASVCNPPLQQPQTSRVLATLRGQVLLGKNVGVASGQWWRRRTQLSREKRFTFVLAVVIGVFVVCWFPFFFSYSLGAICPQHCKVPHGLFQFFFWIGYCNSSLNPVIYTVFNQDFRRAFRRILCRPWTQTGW
Put plainly: In vitro binding affinity towards alpha-2B adrenergic receptor of rat neonatal lung in radioligand binding assay.

Assay [5] can be described thus: Relative affinities for alpha-2a and alpha-1A receptors.
Assay [6] deals with T4, Alpha-1D adrenergic receptor (Rattus norvegicus, UniProt P23944).
T4 sequence (P23944 whole entry): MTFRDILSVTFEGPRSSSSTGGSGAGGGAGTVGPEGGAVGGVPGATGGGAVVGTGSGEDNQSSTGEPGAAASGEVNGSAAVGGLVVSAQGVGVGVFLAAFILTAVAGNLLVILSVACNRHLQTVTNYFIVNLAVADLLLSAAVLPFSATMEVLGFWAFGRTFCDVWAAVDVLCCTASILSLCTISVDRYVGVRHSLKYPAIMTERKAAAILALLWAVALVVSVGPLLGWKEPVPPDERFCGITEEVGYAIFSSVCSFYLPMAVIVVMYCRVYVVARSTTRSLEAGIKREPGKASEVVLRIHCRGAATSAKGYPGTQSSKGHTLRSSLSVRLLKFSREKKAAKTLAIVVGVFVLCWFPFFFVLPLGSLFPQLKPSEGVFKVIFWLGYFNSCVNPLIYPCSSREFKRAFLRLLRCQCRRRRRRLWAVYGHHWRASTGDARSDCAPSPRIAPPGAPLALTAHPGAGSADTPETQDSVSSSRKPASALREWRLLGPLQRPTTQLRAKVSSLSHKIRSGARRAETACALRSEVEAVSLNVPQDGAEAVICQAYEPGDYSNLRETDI
Put plainly: In vitro binding affinity towards alpha-1D adrenergic receptor of rat clone in radioligand binding assay. The method, boiled down:
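Radioligand binding at α1 subtypes: α1A from rat submaxillary gland, α1B hamster clone, α1D rat clone. Run essentially per an earlier method.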

The target in assay [7] is T5, Alpha-1B adrenergic receptor (Rattus norvegicus) (UniProt P15823).
T5 sequence (whole entry): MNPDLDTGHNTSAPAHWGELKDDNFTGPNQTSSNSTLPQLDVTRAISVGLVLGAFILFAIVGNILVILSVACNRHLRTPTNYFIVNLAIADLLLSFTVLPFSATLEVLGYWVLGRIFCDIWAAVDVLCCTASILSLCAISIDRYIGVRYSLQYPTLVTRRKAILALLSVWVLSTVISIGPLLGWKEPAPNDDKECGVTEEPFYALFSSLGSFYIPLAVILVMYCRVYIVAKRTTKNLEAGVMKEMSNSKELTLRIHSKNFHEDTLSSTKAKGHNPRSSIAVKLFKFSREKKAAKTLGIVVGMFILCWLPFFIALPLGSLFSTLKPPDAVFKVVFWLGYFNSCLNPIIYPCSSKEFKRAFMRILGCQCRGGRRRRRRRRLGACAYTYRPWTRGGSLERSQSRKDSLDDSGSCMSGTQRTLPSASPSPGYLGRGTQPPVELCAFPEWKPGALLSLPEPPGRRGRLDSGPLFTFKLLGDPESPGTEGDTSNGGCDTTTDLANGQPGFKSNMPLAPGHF
Description: Functional agonism of the compounds to constrict tissue containing the alpha-1B adrenergic receptor in rat spleen. The format is tissue-based. The procedure, abridged: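 Agonist dose–response curves were run on isolated tissue: rabbit urethra for α1A, rat spleen for α1B, and rat aorta for α1D.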

Assay [8] concerns the target T5, Alpha-1B adrenergic receptor (Rattus norvegicus). Description: Efficacy relative to phenylephrine (PE) constriction of rat spleen containing alpha-1B adrenergic receptor. In kind it is functional, tissue-based. The procedure, abridged:
as §1

Chain of Alpha adrenergic receptor 1A and 1B (Rattus norvegicus) (P43140 whole entry, looked up, one chain of several): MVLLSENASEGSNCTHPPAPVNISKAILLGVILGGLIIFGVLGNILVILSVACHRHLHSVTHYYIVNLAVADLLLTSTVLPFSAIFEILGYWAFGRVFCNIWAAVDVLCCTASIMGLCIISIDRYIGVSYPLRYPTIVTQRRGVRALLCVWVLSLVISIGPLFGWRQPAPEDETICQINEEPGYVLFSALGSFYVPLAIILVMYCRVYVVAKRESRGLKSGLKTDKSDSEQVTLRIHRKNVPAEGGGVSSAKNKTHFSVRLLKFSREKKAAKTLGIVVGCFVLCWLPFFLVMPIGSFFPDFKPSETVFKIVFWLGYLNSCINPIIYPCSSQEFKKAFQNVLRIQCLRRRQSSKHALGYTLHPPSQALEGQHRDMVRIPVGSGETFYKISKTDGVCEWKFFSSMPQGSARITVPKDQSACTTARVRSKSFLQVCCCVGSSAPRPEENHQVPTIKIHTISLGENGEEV

One may read the Ki as a dissociation constant, usually derived from enzyme kinetics or from competition with a known ligand. A high value points to lower affinity. For `O=S(=O)(CC(F)(F)F)Nc1cccc2c1CCCC2c1c[nH]cn1` (single isomer, unassigned; (+)), the Ratio in the assay filed under Canis familiaris was 3. Moreover, the Ki in [1] was 0.955 µM; in assay [4], more than 10 µM; in assay [6] it was more than 10 µM. Besides, the Selectivity in assay [2] is more than 80; in the assay listed under Rattus norvegicus it was more than 80; in assay [5] it was 8. Also, the pD2 in assay [3] was 5.73.

Consider `CN(c1cccc2c1CCCC2c1c[nH]cn1)S(C)(=O)=O` (stereo not given), for which the Ratio in the assay listed under Canis familiaris was determined as 2.5. Besides, the pD2 in assay [7] was found to be 5.65; in assay [3], 6.16. For the same compound, the Ki was 0.0851 µM in [1] and 0.912 µM in assay [4]. Also, the Selectivity was more than 50 in assay [2], 4 in the assay listed under Rattus norvegicus and 0.4 in [5].

For the compound `COc1ccc(OC)c(C(O)CN)c1` (stereo not given) [DESGLYMIDODRINE], the Ratio in the assay filed under Canis familiaris was determined as 1.3. The compound also gave an Efficacy in assay [8] of 68%. In addition, the pD2 turned out to be 4.07 in [7] and 5.15 in assay [3]. Moreover, the inhibition constant Ki in assay [1] is 1.45 µM; in assay [4], 1.86 µM; in assay [6], 1.66 µM. The Selectivity in assay [2] was determined as 3; in the assay listed under Rattus norvegicus it was 0.9; in assay [5], 0.7.

In the case of `CC(N)C(O)c1ccccc1` (stereo not given) [PHENYLPROPANOLAMINE], in the assay listed under Canis familiaris, the Ratio was 0.4. Further, the Efficacy in assay [8] came to 34%. For the same compound, the pD2 in assay [7] turned out to be 3.55; in [3] it was 3.63. In addition, the inhibition constant (Ki) was 0.275 µM in [1], 0.263 µM in assay [4] and 8.51 µM in [6]. For the same compound, the Selectivity in [2] came out at 1; in the assay listed under Rattus norvegicus, 0.03; in assay [5], 0.03.

`O=C(Nc1cccc2c1CCCC2c1c[nH]cn1)C(F)(F)F` (stereo not given): in the assay filed under Canis familiaris, the Ratio amounted to 1.1. This compound returned an Efficacy in assay [8] of 19%. In addition, the pD2 in assay [7] turned out to be 5.47; in assay [3], 6.28. Moreover, the Ki is 0.309 µM in assay [1] and 0.661 µM in assay [4]. The Selectivity in [2] was determined as 60; in the assay filed under Rattus norvegicus, 4; in [5], 2.

These data come from ChEMBL document CHEMBL1148329, “Synthesis and structure-activity studies on N-[5-(1H-imidazol-4-yl)-5,6,7,8-tetrahydro-1-naphthalenyl]methanesulfonamide, an imidazole-containing alpha(1A)-adrenoceptor agonist” (J Med Chem, 2004).
